Active and inactive are the calls of the source. Unless noted, no stated cut-off is given here; in the data, active means inhibition above about 30%; inactive means the rest.
Legend:
[1] = Her2 expression decrease, cell viability multiplex – SKBR3 breast tumor cells, AlphaScreen, ATP viability, primary screen (AID 461;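 active means Her2 level under about 52% in both replicate screens, with viability over 70% of control, limit read from the data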;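 on Her2 level: lower value means less Her2 protein in the cells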;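 on viability: percent of carrier control wells set as 100% viability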); conditions: SKBR3 Her2 protein level, 18-24 h, measured here: SKBR3 viability, ATP luminescence, at 10 µM
[2] = target: Receptor tyrosine-protein kinase erbB-2 (Homo sapiens) (UniProt P04626); test: as above; conditions: 18-24 h, at 10 µM, stronger effect = lower value
Chain of Receptor tyrosine-protein kinase erbB-2 (Homo sapiens) (P04626 whole entry, looked up): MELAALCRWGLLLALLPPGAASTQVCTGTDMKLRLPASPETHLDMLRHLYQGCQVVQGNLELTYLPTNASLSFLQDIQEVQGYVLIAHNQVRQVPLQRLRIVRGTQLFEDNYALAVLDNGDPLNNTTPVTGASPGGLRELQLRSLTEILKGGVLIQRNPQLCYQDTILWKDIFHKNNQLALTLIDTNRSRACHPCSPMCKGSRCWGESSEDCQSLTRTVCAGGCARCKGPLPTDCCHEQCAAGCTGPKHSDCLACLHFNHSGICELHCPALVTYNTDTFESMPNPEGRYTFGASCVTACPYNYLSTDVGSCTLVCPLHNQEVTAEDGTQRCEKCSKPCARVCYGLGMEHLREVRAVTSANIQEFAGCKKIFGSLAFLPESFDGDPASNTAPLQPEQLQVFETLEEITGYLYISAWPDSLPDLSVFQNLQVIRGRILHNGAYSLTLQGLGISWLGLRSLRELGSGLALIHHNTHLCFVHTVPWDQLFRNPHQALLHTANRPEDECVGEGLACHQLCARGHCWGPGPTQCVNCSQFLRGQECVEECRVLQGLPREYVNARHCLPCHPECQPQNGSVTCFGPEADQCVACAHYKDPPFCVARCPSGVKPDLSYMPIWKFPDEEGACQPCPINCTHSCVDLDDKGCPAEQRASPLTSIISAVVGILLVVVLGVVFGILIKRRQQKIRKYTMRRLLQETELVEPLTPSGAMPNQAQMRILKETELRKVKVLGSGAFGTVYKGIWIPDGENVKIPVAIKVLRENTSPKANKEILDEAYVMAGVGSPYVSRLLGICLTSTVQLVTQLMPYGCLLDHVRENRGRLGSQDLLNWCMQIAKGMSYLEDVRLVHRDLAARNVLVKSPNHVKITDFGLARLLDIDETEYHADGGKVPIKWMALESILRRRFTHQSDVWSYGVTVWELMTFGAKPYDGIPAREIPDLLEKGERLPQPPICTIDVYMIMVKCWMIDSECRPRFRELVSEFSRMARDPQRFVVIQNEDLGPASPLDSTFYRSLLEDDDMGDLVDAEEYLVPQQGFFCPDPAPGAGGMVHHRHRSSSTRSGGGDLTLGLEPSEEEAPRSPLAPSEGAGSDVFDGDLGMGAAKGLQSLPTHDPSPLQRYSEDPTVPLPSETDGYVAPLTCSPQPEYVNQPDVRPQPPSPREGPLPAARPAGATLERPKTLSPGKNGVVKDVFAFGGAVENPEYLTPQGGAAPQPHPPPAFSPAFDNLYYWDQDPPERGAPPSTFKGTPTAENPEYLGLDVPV

[3] = reduced viability of SK-BR-3 breast cancer cells – cell-based, 24 h, human, pilot screen (AID 572;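 active means viability at or below 10% of carrier control in both of two separate runs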;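 further: compound exposure lasted between 18 and 24 h rather than exactly 24 h; 100% = carrier-treated control wells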); conditions: SK-BR-3 viability, CellTiter-Glo luminescence, at 10 µM, stronger effect = lower value
[4] = HUVEC growth inhibition – cell-based, human, primary screen (AID 575;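 active means viability at or below 30% in both replicate assays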;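 further: 100% = median of untreated cell wells with 0.1% DMSO on each plate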); conditions: HUVEC proliferation, CellTiter-Glo luminescence, 72 h; at 10 µM; stronger effect = lower value
Summary of the method: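 System – primary HUVEC, no more than 12 passages · Medium – Low-serum (2% FBS) EBM, supplemented · Times – 72 h exposure, 37 °C, 5% CO2, 30 min RT equilibration · Measured by – luminescent ATP assay · Read-out – % viability relative to median vehicle-well signal on each plate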

[5] = H69AR cell proliferation blockers – human, duplicate replicates, primary screen (AID 580;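 active means viability at or under a set limit in both replicates, limit being median viability minus 3 SD, cut at about 48% in these data, passing the limit was not always enough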;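 further: 100% = mean luminescence of untreated wells and 0% = no signal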); conditions: H69AR lung tumor cells viability, ATP luminescence, 72 h; at 10 µM; stronger effect = lower value
[6] = MRP1 drug-resistance reversers in H69AR cells – cell-based, doxorubicin co-treatment, pilot screen (AID 601;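 active means viability loss from added drug above about 55%, and viability with drug at most 40%, in both replicates, limit read from the data, passing the limit was not always enough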); conditions: CellTiter-Glo, 72 h, at 10 µM; for differential viability (reversal): stronger effect = higher value
[7] = yeast transport mutant growth inhibition pilot in 384-well plates, post-Golgi transport modulator project (AID 636; in the data active means inhibition above about 31%); conditions: absorbance 615 nm, about 18 h, stronger effect = higher value
[8] = growth suppression of yeast trafficking mutant, preliminary HTS, modulators of trafficking downstream of Golgi apparatus project, 1536-format plate, OD 615 nm (AID 637); conditions: yeast transport mutant growth, absorbance 615 nm, 18 h; stronger effect = higher value
[9] = H69AR cells + 2 uM doxorubicin, measured here: viability with 2 uM doxorubicin, stronger effect = lower value
[10] = H69AR cells, compound alone cytotoxicity

Structure (SMILES)	viability [1] [%]	Her2 level [2]	viability [3]	viability [4]	viability [5]	differential viability (reversal) ([6]; H69AR cells + 2 uM doxorubicin)	viability [6, 9] [%]	viability [6, 10] [%]	inhibition [7]	inhibition [8]
CCn1c(SCC(=O)c2ccc(OC)cc2)nnc1C(C)NC(=O)c1ccc(OC)cc1 (stereo not given)	93	106% (inactive)	93% (inactive)	85.7% (inactive)	88.2% (inactive)	-3.72% (inactive)	91.9	88.2	-1.2% (inactive)	-8.41% (inactive)
CCC(CO)Nc1ncnc2c1cnn2-c1ccc(Cl)cc1 (stereo not given)	94.5	126% (inactive)	94.5% (inactive)	91.7% (inactive)	93.7% (inactive)	13.5% (inactive)	80.2	93.7	-5.73% (inactive)	-5% (inactive)
COc1cc(C(=O)N2CCC(c3nc(-c4cccnc4)no3)CC2)cc(OC)c1OC	96	110% (inactive)	96% (inactive)	110% (inactive)	93.9% (inactive)	11.1% (inactive)	82.8	93.9	-2.16% (inactive)	6% (inactive)
Cc1noc(C)c1CSc1nnc2n(-c3ccccc3)c(=O)c3ccccc3n12	72.5	75.5% (inactive)	72.5% (inactive)	105% (inactive)	81.7% (inactive)	-18.9% (inactive)	101	81.7	2.31% (inactive)	-5.83% (inactive)
CCOC(=O)Cn1c(N2CCOCC2)nc2c1c(=O)[nH]c(=O)n2C	106	85.5% (inactive)	106% (inactive)	89.7% (inactive)	88.1% (inactive)	-0.31% (inactive)	88.4	88.1	-3.95% (inactive)	-6.83% (inactive)
Cn1c(=O)cc(OCC(=O)N2CCN(c3cccc(C(F)(F)F)c3)CC2)c2ccccc21	89	82% (inactive)	89% (inactive)	90.7% (inactive)	75.3% (inactive)	-10% (inactive)	85.3	75.3	-6.27% (inactive)	5.57% (inactive)
Cc1nc(CNS(=O)(=O)c2cc(C)c(C)cc2C)cs1	99	89% (inactive)	99% (inactive)	121% (inactive)	94.3% (inactive)	4.38% (inactive)	89.9	94.3	-7.57% (inactive)	1.67% (inactive)
COc1ccc(C2CC(=O)c3cnc(NC(=O)c4ccccc4OC)nc3C2)c(OC)c1 (stereo not given)	97.5	49% (active)	97.5% (inactive)	75.1% (inactive)	87% (inactive)	-5.78% (inactive)	92.7	87	-5.07% (inactive)	1.15% (inactive)
CS(=O)(=O)N(Cc1nc2sc3c(c2c(=O)[nH]1)CCCC3)C1CCCCC1	91	112% (inactive)	91% (inactive)	77.9% (inactive)	84% (inactive)	1.24% (inactive)	82.7	84	-4.8% (inactive)	-0.49% (inactive)
COc1ccc(-c2ccc(-c3nnc(-c4ccncc4)o3)cc2)cc1	130	103% (inactive)	130% (inactive)	119% (inactive)	96.3% (inactive)	6.73% (inactive)	89.5	96.3	-5.87% (inactive)	0% (inactive)
CCC(Sc1nc2sc(C(=O)OC)c(C)c2c(=O)n1N)C(=O)NCC1CCCO1 (stereo not given)	102	88% (inactive)	102% (inactive)	94.2% (inactive)	82.2% (inactive)	-5.51% (inactive)	87.7	82.2	-6.49% (inactive)	-1.27% (inactive)
CCOC(=O)c1c(NC(=O)c2cccs2)sc2c1CCN(C(=O)OCC)C2	174	13% (active)	174% (inactive)	6.86% (active)	23.3% (active)	-2.25% (inactive)	25.5	23.3	0.39% (inactive)	-1.8% (inactive)
Cc1nnc(NC(=O)c2ccccc2F)s1	100	101% (inactive)	100% (inactive)	107% (inactive)	104% (inactive)	13.8% (inactive)	90.2	104	-3.24% (inactive)	4.76% (inactive)
CC(C)(C)NC(=O)Cn1nnc(-c2cccs2)n1	94	84% (inactive)	94% (inactive)	101% (inactive)	92.2% (inactive)	13.1% (inactive)	79.1	92.2	-3.87% (inactive)	0% (inactive)
COc1ccc(C(=O)N2CCN(C3CCC(c4ccccc4)CC3)CC2)cc1OC (stereo not given)	108	93% (inactive)	108% (inactive)	95.2% (inactive)	83% (inactive)	-2.52% (inactive)	85.6	83	-4.16% (inactive)	-3.67% (inactive)
Nn1c(SCC(=O)Nc2ccc(F)cc2)nnc1-c1cccnc1	90.5	81% (inactive)	90.5% (inactive)	95.1% (inactive)	103% (inactive)	7.72% (inactive)	95.5	103	-0.26% (inactive)	-3.67% (inactive)
COc1ccccc1S(=O)(=O)n1cc(Cc2ccccc2)c(N)n1	96.5	86% (inactive)	96.5% (inactive)	96.4% (inactive)	104% (inactive)	5.54% (inactive)	98.5	104	-2.37% (inactive)	-6.51% (inactive)
COc1ccc(C2=NOC(C(=O)NCc3ccc(F)cc3)C2)cc1OC (stereo not given)	95.5	87.5% (inactive)	95.5% (inactive)	42% (inactive)	29.3% (active)	-34.5% (inactive)	63.9	29.3	-1.32% (inactive)	5.4% (inactive)
Cc1ccc(Cl)cc1N1CCN(C(=O)C2CCCN(S(=O)(=O)c3cnc[nH]3)C2)CC1 (stereo not given)	86.5	99.5% (inactive)	86.5% (inactive)	69.8% (inactive)	83.8% (inactive)	5.75% (inactive)	78	83.8	-2.93% (inactive)	-2.62% (inactive)
CC(NC(=O)CSc1n[nH]c(=O)n1C1CC1)C12CC3CC(CC(C3)C1)C2 (stereo not given)	91.5	106% (inactive)	91.5% (inactive)	91.6% (inactive)	99.8% (inactive)	6.17% (inactive)	93.6	99.8	-4% (inactive)	-5.41% (inactive)
CSc1cccc(NC(=O)C2CCCN2S(=O)(=O)c2ccc3c(c2)CCC(=O)N3)c1 (stereo not given)	93	93.5% (inactive)	93% (inactive)	94.7% (inactive)	89% (inactive)	0.435% (inactive)	88.6	89	-4.21% (inactive)	-8.73% (inactive)
CC(NCc1ccco1)C(=O)N1CCc2ccccc2C1 (stereo not given)	108	108% (inactive)	108% (inactive)	109% (inactive)	92.9% (inactive)	5.48% (inactive)	87.4	92.9	1.92% (inactive)	-2.06% (inactive)
CCOC(=O)CN1CC23C=CC(O2)C(C(=O)NC2CCCC2)C3C1=O (stereo not given)	86.5	84% (inactive)	86.5% (inactive)	106% (inactive)	98.2% (inactive)	10.6% (inactive)	87.6	98.2	-0.64% (inactive)	4.33% (inactive)
CC(C)(C)C1CCc2[nH]nc(C(=O)O)c2C1 (stereo not given)	104	86.5% (inactive)	104% (inactive)	92.3% (inactive)	98% (inactive)	3% (inactive)	95	98	-2.43% (inactive)	1.11% (inactive)
Cc1cc(C)c(Cn2c(=O)n(CCCC(=O)NCc3ccco3)c(=O)c3ccccc32)c(C)c1	99	97.5% (inactive)	99% (inactive)	89.4% (inactive)	94.9% (inactive)	11.4% (inactive)	83.5	94.9	-1.45% (inactive)	9.18% (inactive)
Cn1c(=O)oc2cc(S(=O)(=O)NCCC(=O)N3CCc4ccccc4C3)ccc21	102	87.5% (inactive)	102% (inactive)	96.6% (inactive)	99.3% (inactive)	7.68% (inactive)	91.6	99.3	-8.36% (inactive)	6.19% (inactive)
CCCOC(=O)c1ccc(-c2c(C)noc2-c2ccc(OC)cc2O)o1	98	74.5% (inactive)	98% (inactive)	46.3% (inactive)	75.8% (inactive)	-10.3% (inactive)	86	75.8	-4.81% (inactive)	-9.33% (inactive)
Cc1noc(C)c1COc1cccc(C(=O)Nc2ccc(C#N)cc2)c1	96	90% (inactive)	96% (inactive)	68% (inactive)	68.9% (inactive)	-10.6% (inactive)	79.6	68.9	-2.99% (inactive)	-6.67% (inactive)

From PubChem BioAssay
